Measurements as given in PMC2805920 (Biochemical Journal, 2009).

How the values were obtained:
135bp-dsDNA = test: EMSA, binding to 32P-labelled 135bp-dsDNA; set-up: species or system Trypanosoma cruzi; conditions: peptide 0.9-30 μM
135nt-ssDNA = test: EMSA, binding to 32P-labelled 135nt-ssDNA; set-up: species or system Trypanosoma cruzi
29/mm29c DNA duplex = test: DNA-melting assay on mismatched duplex; assay type: biochemical; conditions: 1 μM peptide, 32P-29mer/mm29c duplex
Summary of the method: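 A 32P-29mer and its complementary strand carrying four internal mismatches (mm29c) were annealed in water: 5 min at 95 °C, NaCl added to 50 mM, then slowly cooled to 22 °C. It was incubated 5 min at 25–55 °C, sampled every 5 °C into ice-cold tRNA/SDS/Ficoll stop mix, run on native 15 % PAGE and phosphorimaged.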

stable duplexes = conditions: read-out: Conc50, concentration required to reach the formation of 50% of stable duplexes as a measure of NAC activity; NO = no observed activity; cited from earlier work
130nt-RNA = test: EMSA, binding to 32P-labelled 130nt-RNA; set-up: species or system Trypanosoma cruzi; conditions: peptide 9 to 30 μM
Summary of the method: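 The probe was a T7 transcript radiolabelled with [α-32P]UTP, gel-purified and desalted on Sephadex G-50. Probe (0.72 nM) was incubated with increasing peptide for 30 min at 37 °C. Peptide stocks were 500 μM in PBS with 30 μM ZnCl2. Gels were dried and phosphorimaged. Kd is the peptide concentration giving 50 % RNA bound, from a Hill-equation fit.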

Q: With “LT……CPHCDSTLTGFSGLVSHCRSFHP [compound 5032]” as the substance, how does the “dsDNA-binding affinity (in words)” value (135bp-dsDNA) read?
A: no affinity

Q: And the “ssDNA-binding affinity (in words)” value (135nt-ssDNA)?
A: very low affinity

Q: What about the “effect on the Tm of the mismatched DNA duplex (in words)” value (29/mm29c DNA duplex) of the same substance?
A: does not have any influence on the Tm

Q: What about the EC50 (stable duplexes) of the same substance?
A: > 30 µM

Q: What about the “RNA-binding affinity (in words)” value (130nt-RNA) of the same substance?
A: complete loss of affinity

Q: What does the source list for “TVPPSAREEDVSPV…TLTRRRKEKC [compound 5030]”?
A: dsDNA-binding affinity (in words) (135bp-dsDNA): complete loss of binding affinity; effect on the Tm of the mismatched DNA duplex (in words) (29/mm29c DNA duplex): does not have any influence on the Tm; EC50 (stable duplexes): > 30 µM; RNA-binding affinity (in words) (130nt-RNA): eliminated
